Drawing on ChEMBL document CHEMBL1124214, “Synthesis, binding studies, and structure-activity relationships of 1-aryl-and 2-aryl[1]benzopyranopyrazol-4-ones, central benzodiazepine receptor ligands” (J Med Chem, 1988), this text covers IC50 and inhibition for 25 compounds.

The target of test [1] is GABA-A receptor; anion channel. Description: Inhibition of [3H]flunitrazepam binding to benzodiazepine receptor in bovine brain membrane. It counts as cell membranes, Bos taurus. Put shortly: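 Bovine brain membranes (0.4-0.5 mg protein) incubated in triplicate with 0.6 nM [3H]flunitrazepam, 90 min at 0 °C, 50 mM Tris-HCl; compounds in EtOH unless noted. Rapid GF/B filtration, buffer wash, scintillation counting; nonspecific binding with 10 μM diazepam. IC50 from log-probit plots, mean ± SEM of seven determinations.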

The species entered for test [2] is Bos taurus. Description: Percentage inhibition of [3H]flunitrazepam binding to benzodiazepine receptor of bovine brain membrane at 34 uM. Put shortly: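 Specific [3H]flunitrazepam binding (0.6 nM) to bovine brain membranes, 90 min at 0 °C in 50 mM Tris-HCl, triplicate incubations; test compound at 34 μM, EtOH vehicle unless noted. Filtration through GF/B, scintillation counting; 10 μM diazepam defines nonspecific binding. Percent inhibition as mean ± SEM of five determinations.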

`Cc1cccc(-n2nc3c(c2C)c(=O)oc2ccccc23)c1`: the IC50 in test [1] came out at 3 µM. That is a single-digit micromolar value.

Regarding `Cc1nn(-c2cccc(N)c2)c2c1c(=O)oc1ccccc12`, in test [1], the 50% inhibitory concentration (IC50) was 3.4 µM.

On to `Cc1nn(-c2ccc([N+](=O)[O-])cc2)c2c1c(=O)oc1ccccc12`, for which the IC50 in test [1] was 1 µM.

In the case of `Cc1cccc(-n2nc(C)c3c(=O)oc4ccccc4c32)c1`, the IC50 in test [1] stood at 0.28 µM.

On to `Cc1ccccc1-n1nc(C)c2c(=O)oc3ccccc3c21`, for which the IC50 in test [1] is 30 µM.

On to `CNC1=Nc2ccc(Cl)cc2C(c2ccccc2)=[N+]([O-])C1` [CHLORDIAZEPOXIDE], for which the IC50 in test [1] turned out to be 0.79 µM.

Take `COc1cccc(-n2nc(C)c3c(=O)oc4ccccc4c32)c1`: the IC50 in test [1] stood at 0.75 µM.

`COc1ccccc1-n1nc(C)c2c(=O)oc3ccccc3c21` showed an IC50 in test [1] of 8 µM.

For `Cc1nn(-c2ccccc2Cl)c2c1c(=O)oc1ccccc12`, the inhibition in test [2] was determined as 34%. In addition, in test [1], the IC50 worked out at 16 µM.

In test [1], `Cc1nn(-c2cccc([N+](=O)[O-])c2)c2c1c(=O)oc1ccccc12` showed an IC50 of 0.32 µM.

In the case of `Cc1cc(C)cc(-n2nc(C)c3c(=O)oc4ccccc4c32)c1`, the IC50 in test [1] was 0.065 µM.

With `Cc1nn(-c2ccc(Cl)cc2)c2c1c(=O)oc1ccccc12`, the half-maximal inhibitory concentration (IC50) in test [1] amounted to 0.75 µM.

The compound `Cc1nn(-c2cccc(Br)c2)c2c1c(=O)oc1ccccc12` had a 50% inhibitory concentration (IC50) in test [1] of 0.1 µM.

On to `Cc1nn(-c2ccccc2[N+](=O)[O-])c2c1c(=O)oc1ccccc12`, for which, in test [1], the IC50 was 43 µM.

For the compound `Cc1c2c(=O)oc3ccccc3c2nn1-c1ccccc1`, the IC50 in test [1] was determined as 3.1 µM.

`O=c1oc2ccccc2c2c1c(-c1ccccc1)nn2-c1ccccc1` showed an inhibition in test [2] of 34%. The same compound came in with an IC50 in test [1] of 16 µM.

Turning to `CN1C(=O)CN=C(c2ccccc2)c2cc(Cl)ccc21` [DIAZEPAM], the IC50 in test [1] turned out to be 0.025 µM.

Compound `COc1cccc(-n2nc3c(c2C)c(=O)oc2ccccc23)c1` displayed an IC50 in test [1] of 5 µM.

Turning to `Cc1nn(-c2ccc(N)cc2)c2c1c(=O)oc1ccccc12`, the 50% inhibitory concentration (IC50) in test [1] came to 1.3 µM.

Compound `Cc1ccc(-n2nc(C)c3c(=O)oc4ccccc4c32)cc1` displayed an IC50 in test [1] of 2 µM.

In test [1], `Cc1nn(-c2ccccc2N)c2c1c(=O)oc1ccccc12` had an IC50 of 0.63 µM.

As to `Cc1nn(-c2cccc(Cl)c2)c2c1c(=O)oc1ccccc12`, in test [1], the IC50 stood at 0.09 µM.

For the compound `COc1ccc(-n2nc(C)c3c(=O)oc4ccccc4c32)cc1`, in test [1], the IC50 came out at 0.7 µM.

Compound `Cc1nn(-c2ccccc2)c2c1c(=O)oc1ccccc12` showed a half-maximal inhibitory concentration (IC50) in test [1] of 0.3 µM.

On to `Cc1c2c(=O)oc3ccccc3c2nn1-c1cccc(Br)c1`, for which the IC50 in test [1] amounted to 25 µM.
